From ChEMBL document CHEMBL5653631, “A Potent and Selective ULK1 Inhibitor Suppresses Autophagy and Sensitizes Cancer Cells to Nutrient Stress” (iScience, 2018) come the findings set out here.

Assay [1] addresses Homeodomain-interacting protein kinase 2 (Homo sapiens) (UniProt Q9H2X6). The assay can be described thus: Inhibition of human recombinant HIPK2 at 40 nM related to control ULK1.
For assay [2], the target named is Tyrosine-protein kinase CSK (Homo sapiens) (UniProt P41240). Briefly: Inhibition of human recombinant CSK at 40 nM related to control ULK1.
Assay [3] addresses Protein kinase C alpha type (Homo sapiens) (UniProt P17252). The assay can be described thus: Inhibition of human recombinant PKCa at 40 nM in presence of ATP by radiometric assay relative to control.
The target of assay [4] is Mitogen-activated protein kinase kinase kinase 10 (Homo sapiens) (UniProt Q02779). Briefly: Inhibition of human recombinant MLK2 at 40 nM related to control ULK1.
Sequence of Mitogen-activated protein kinase kinase kinase 10 (Homo sapiens) (Q02779 whole entry, looked up): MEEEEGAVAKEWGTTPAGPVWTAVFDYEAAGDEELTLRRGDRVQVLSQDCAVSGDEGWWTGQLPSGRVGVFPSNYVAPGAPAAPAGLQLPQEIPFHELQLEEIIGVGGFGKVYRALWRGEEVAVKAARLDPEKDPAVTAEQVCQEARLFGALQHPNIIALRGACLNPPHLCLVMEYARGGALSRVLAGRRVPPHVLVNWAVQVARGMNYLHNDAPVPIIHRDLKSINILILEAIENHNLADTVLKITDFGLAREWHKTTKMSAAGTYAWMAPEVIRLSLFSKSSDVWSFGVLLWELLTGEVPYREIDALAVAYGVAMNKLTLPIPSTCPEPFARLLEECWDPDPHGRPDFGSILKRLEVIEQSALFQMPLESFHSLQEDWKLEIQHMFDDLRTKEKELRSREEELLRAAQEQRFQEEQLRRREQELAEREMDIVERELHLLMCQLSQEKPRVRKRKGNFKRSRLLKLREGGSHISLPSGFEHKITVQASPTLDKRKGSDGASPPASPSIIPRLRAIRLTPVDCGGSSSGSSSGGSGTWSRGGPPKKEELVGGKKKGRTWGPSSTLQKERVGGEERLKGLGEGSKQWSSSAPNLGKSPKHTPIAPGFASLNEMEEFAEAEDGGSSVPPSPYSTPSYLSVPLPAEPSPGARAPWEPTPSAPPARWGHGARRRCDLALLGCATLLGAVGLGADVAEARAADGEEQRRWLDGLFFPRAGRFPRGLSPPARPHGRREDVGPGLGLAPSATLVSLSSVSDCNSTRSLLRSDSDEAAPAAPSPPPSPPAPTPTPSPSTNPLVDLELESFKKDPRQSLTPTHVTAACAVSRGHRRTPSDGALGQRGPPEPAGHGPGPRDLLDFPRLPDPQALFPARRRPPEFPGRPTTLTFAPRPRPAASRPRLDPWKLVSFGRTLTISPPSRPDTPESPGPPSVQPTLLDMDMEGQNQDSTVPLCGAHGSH
Assay [5] addresses T1, Beta-adrenergic receptor kinase 1 (Homo sapiens) (UniProt P25098).
T1 sequence (whole entry): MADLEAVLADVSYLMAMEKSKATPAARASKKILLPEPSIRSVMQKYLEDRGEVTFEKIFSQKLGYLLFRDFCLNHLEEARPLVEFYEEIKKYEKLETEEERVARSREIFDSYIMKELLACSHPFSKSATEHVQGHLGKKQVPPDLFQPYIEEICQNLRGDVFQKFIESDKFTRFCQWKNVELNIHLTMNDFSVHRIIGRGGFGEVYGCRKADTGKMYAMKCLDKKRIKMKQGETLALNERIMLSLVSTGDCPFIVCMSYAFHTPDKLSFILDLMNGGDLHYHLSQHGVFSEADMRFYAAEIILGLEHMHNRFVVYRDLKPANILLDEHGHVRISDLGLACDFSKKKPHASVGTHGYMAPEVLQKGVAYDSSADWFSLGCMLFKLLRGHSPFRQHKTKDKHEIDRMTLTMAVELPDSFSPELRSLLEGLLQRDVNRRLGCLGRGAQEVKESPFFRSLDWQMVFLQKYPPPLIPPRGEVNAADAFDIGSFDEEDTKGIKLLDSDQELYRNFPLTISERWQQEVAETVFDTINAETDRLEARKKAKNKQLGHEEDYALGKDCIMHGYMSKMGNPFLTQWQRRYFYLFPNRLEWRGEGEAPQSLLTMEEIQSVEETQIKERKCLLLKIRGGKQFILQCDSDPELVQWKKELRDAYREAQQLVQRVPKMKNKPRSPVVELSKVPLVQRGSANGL
The assay can be described thus: Inhibition of human recombinant BARK1 at 40 nM in presence of ATP by radiometric assay relative to control. In short, it runs like this:
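Part of a radiometric in vitro activity panel of 327 recombinant human kinases. Each kinase was tested in duplicate at one inhibitor concentration. Activity remaining was expressed as a percentage of the vehicle control, and percent inhibition was taken as 100 minus that value.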

The target of assay [6] is Cyclin-dependent kinase 4 (Homo sapiens) (UniProt P11802). The assay can be described thus: Inhibition of human recombinant CDK4 at 40 nM related to control ULK1.
Sequence of Cyclin-dependent kinase 4 (Homo sapiens) (P11802 whole entry): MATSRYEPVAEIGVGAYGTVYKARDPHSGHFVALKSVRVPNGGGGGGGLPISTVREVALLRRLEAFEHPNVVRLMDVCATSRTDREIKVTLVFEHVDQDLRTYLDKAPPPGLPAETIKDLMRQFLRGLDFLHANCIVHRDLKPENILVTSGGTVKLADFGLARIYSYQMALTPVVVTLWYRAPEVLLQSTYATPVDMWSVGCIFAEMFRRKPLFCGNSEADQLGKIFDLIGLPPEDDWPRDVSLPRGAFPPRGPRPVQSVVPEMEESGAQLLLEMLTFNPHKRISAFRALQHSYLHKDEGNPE
Assay [7] deals with Serine/threonine-protein kinase SBK1 (Homo sapiens) (UniProt Q52WX2). Briefly: Inhibition of human recombinant SBK1 at 40 nM in presence of ATP by radiometric assay relative to control.
Sequence of Serine/threonine-protein kinase SBK1 (Homo sapiens) (Q52WX2 whole entry): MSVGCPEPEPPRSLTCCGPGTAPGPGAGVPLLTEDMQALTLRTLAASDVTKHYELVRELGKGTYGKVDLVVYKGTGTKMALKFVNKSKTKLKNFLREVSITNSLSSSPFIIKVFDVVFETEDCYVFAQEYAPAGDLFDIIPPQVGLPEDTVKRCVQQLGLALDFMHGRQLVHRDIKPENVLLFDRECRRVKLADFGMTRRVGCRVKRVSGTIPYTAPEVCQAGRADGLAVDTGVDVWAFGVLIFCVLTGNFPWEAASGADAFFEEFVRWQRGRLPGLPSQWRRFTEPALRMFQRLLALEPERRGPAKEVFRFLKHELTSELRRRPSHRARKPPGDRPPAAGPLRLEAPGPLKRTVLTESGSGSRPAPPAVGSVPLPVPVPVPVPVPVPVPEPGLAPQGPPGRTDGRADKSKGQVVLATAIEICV
Assay [8] addresses Interferon-induced, double-stranded RNA-activated protein kinase (Homo sapiens) (UniProt P19525). Briefly: Inhibition of human recombinant PKR at 500 nM related to control ULK1.
In assay [9] the target is Protein kinase C beta type (Homo sapiens) (UniProt P05771). The assay can be described thus: Inhibition of human recombinant PKCb at 500 nM in presence of ATP by radiometric assay relative to control.
For assay [10], the target named is Proto-oncogene tyrosine-protein kinase ROS (Homo sapiens) (UniProt P08922). Briefly: Inhibition of human recombinant ROS at 500 nM in presence of ATP by radiometric assay relative to control.
Assay [11] concerns the target RAC-alpha serine/threonine-protein kinase (Homo sapiens) (UniProt P31749). Briefly: Inhibition of human recombinant AKT1 at 500 nM in presence of ATP by radiometric assay relative to control. Put shortly: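 Panel of 327 recombinant human kinases in radiometric activity assays, each screened in duplicate at a single inhibitor concentration; percent activity remaining relative to vehicle control, percent inhibition taken as 100 minus activity remaining.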

In assay [12] the target is High affinity nerve growth factor receptor (Homo sapiens) (UniProt P04629). The assay can be described thus: Inhibition of human recombinant TRKA at 500 nM related to control ULK1.
Sequence of High affinity nerve growth factor receptor (Homo sapiens) (P04629 33-796 limits assumed): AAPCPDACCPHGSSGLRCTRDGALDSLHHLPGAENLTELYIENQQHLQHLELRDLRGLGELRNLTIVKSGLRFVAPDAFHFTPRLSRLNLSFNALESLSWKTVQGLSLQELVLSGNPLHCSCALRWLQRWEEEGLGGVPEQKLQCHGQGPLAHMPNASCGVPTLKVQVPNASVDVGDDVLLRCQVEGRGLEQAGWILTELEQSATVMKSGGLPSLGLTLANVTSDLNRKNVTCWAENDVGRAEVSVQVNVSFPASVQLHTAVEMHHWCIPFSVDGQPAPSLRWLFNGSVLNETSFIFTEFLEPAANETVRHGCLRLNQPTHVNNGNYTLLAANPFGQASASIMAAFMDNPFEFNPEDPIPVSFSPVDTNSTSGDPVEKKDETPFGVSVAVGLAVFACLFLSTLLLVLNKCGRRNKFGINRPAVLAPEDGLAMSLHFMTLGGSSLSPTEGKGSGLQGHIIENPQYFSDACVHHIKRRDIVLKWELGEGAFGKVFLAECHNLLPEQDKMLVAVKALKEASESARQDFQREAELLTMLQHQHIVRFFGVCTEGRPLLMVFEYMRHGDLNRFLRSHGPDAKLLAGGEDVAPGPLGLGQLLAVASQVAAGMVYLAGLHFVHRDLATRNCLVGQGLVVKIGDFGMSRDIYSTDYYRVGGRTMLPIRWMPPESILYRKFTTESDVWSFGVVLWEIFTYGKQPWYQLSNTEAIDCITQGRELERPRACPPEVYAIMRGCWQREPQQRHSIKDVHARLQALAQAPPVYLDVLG
In assay [13] the target is Serine/threonine-protein kinase WNK3 (Homo sapiens) (UniProt Q9BYP7). The assay can be described thus: Inhibition of human recombinant Wnk3 at 500 nM in presence of ATP by radiometric assay relative to control.
Sequence of Serine/threonine-protein kinase WNK3 (Homo sapiens) (Q9BYP7 whole entry): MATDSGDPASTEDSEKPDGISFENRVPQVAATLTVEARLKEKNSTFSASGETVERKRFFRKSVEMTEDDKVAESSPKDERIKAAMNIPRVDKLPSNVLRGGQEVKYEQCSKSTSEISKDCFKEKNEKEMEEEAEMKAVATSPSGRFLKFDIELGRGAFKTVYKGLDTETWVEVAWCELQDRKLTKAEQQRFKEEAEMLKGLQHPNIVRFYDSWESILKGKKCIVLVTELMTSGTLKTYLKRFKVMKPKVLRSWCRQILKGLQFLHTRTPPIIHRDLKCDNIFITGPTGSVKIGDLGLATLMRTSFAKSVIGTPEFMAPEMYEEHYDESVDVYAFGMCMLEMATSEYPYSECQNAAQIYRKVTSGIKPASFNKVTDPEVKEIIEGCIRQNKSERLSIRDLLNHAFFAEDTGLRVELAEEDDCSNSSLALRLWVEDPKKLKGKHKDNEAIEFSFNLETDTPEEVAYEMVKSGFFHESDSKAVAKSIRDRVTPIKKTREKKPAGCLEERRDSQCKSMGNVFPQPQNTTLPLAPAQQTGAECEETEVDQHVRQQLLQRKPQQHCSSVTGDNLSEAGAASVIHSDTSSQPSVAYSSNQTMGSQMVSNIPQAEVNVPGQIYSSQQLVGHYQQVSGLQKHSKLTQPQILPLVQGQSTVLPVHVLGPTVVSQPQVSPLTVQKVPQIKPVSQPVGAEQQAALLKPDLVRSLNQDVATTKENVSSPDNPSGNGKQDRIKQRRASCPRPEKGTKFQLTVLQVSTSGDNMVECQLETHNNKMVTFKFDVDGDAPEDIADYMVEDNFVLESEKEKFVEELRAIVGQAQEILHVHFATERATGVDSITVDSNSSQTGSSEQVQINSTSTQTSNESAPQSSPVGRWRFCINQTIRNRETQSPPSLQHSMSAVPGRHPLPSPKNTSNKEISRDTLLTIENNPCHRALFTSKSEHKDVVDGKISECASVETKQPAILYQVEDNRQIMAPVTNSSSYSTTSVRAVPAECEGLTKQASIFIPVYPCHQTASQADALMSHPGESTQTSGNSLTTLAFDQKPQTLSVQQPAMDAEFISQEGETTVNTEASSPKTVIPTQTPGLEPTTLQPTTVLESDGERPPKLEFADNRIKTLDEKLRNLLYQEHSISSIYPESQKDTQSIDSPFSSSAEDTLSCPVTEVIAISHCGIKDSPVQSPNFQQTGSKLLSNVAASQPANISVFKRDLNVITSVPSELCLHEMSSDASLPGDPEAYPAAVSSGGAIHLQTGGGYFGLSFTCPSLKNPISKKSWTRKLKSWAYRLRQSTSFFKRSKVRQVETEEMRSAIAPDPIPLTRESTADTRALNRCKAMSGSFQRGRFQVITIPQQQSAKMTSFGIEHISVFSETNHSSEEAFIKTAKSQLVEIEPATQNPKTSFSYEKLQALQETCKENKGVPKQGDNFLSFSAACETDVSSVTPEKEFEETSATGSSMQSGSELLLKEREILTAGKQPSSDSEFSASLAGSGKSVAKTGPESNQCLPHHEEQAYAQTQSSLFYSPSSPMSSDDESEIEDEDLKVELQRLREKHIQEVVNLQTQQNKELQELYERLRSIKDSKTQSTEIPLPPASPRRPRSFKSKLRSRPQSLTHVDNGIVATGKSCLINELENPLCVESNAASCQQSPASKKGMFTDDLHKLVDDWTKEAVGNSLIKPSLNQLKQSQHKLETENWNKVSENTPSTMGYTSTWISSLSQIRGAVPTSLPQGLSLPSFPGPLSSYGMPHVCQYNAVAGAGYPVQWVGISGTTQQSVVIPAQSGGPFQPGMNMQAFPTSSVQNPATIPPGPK
In assay [14] the target is T2, Serine/threonine-protein kinase Nek9 (Homo sapiens) (UniProt Q8TD19).
T2 sequence (whole entry): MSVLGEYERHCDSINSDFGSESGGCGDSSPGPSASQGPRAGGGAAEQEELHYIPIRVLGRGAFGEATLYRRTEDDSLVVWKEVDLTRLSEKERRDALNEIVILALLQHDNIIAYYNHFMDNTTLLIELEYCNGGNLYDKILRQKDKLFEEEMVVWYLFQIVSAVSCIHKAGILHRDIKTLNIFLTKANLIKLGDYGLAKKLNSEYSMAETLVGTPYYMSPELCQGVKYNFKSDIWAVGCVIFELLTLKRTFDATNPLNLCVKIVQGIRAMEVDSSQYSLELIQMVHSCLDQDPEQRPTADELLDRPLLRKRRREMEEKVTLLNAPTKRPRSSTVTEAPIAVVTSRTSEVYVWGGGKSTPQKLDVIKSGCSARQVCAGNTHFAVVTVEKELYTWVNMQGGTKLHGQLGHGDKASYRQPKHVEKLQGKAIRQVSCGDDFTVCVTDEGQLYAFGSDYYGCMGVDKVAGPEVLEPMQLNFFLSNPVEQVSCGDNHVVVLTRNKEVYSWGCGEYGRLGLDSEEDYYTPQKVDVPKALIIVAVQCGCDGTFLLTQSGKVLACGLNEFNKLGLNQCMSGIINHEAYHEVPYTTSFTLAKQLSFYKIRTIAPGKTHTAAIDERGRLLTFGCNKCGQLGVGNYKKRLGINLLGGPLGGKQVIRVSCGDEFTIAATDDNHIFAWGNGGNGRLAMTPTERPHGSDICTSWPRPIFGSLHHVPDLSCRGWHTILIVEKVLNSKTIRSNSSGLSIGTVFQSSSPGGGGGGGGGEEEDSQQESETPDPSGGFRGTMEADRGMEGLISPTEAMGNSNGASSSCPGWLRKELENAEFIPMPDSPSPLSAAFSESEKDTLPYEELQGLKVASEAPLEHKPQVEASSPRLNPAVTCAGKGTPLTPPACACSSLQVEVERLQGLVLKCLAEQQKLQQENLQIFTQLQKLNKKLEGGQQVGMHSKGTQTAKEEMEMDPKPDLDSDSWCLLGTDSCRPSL
The assay can be described thus: Inhibition of human recombinant NEK9 at 15 nM in presence of ATP by radiometric assay relative to control.

Assay [15] concerns the target Cyclin-dependent kinase 6 (Homo sapiens) (UniProt Q00534). The assay can be described thus: Inhibition of human recombinant CDK6 at 15 nM in presence of ATP by radiometric assay relative to control.
Assay [16] addresses Dual specificity protein kinase CLK4 (Homo sapiens) (UniProt Q9HAZ1). Briefly: Inhibition of human recombinant CLK4 at 15 nM related to control ULK1.

The structures appear in SMILES notation.

Sequence of Cyclin-dependent kinase 6 (Homo sapiens) (Q00534 whole entry): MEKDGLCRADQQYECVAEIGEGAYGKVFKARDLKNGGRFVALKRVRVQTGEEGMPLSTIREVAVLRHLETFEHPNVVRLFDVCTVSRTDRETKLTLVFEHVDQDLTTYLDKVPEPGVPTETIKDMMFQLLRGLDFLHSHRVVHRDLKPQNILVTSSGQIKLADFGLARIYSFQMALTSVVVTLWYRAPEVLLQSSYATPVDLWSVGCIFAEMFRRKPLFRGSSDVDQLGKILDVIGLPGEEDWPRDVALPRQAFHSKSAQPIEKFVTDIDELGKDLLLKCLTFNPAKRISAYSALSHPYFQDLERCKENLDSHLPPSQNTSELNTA
Sequence of Dual specificity protein kinase CLK4 (Homo sapiens) (Q9HAZ1 whole entry, looked up): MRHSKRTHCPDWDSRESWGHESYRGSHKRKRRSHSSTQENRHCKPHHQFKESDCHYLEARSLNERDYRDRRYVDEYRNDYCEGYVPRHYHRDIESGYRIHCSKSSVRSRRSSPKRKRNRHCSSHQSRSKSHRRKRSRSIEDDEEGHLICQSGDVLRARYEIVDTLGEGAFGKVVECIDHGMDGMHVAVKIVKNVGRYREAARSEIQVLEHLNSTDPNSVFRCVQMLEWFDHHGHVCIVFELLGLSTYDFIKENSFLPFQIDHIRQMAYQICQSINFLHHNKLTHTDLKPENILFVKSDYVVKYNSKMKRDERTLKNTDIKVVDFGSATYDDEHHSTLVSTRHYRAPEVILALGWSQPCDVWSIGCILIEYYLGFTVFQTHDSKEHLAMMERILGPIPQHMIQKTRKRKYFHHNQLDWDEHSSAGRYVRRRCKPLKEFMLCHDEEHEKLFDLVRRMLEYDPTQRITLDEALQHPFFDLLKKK

Broadly, the inhibition is how much of the control response was suppressed. On to `O=C(N[C@@H](C1CC1)C(F)(F)F)c1cc(-c2cnn3cc(-c4ccc(F)cc4)cnc23)cs1`, for which the fold change (FC) in assay [1], in assay [2], in assay [4] and in assay [6] was 0 throughout. The inhibition in assay [3] amounted to 0%; in assay [5], 3%; in [7], 0%.

Turning to `CNC(=O)c1ccccc1Oc1nc(Nc2cc(OC)c(OC)c(OC)c2)ncc1Br`, the fold change (FC) was 0.05 in assay [8] and 0.7 in assay [12]. Further, the inhibition in assay [9] amounted to 7%; in [10] it was 0%; in assay [11], 0%; in assay [13], 6%.

Regarding `CC(C)[C@H](NC(=O)c1cc(-c2cnn3cc(-c4ccc(OCCN5CCCCC5)cc4)cnc23)cs1)C(F)(F)F`, the inhibition came to 22% in assay [14] and 8% in assay [15]. For the same molecule, in assay [16], the fold change (FC) is 0.94.
